Experimental data from ChEMBL document CHEMBL1158349, “Synthesis and antimicrobial evaluation of 1-(benzofuran-2-yl)-4-nitro-3-arylbutan-1-ones and 3-(benzofuran-2-yl)-4,5-dihydro-5-aryl-1-[4-(aryl)-1,3-thiazol-2-yl]-1H-pyrazoles” (2009).

Assays:
Type in all cases: functional
Details in all cases: read-out: DIZ
[1] = test system: Candida albicans; assay: Antifungal activity against Candida albicans at 100 ug after 48 hrs by agar disc-diffusion method
How it was run: (§1)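 Disc diffusion on nutrient agar. Plates were inoculated separately with each fungus, then 6 mm paper discs wetted with the compound solution in DMSO were applied. Fluconazole was the reference drug. Plates were incubated at 37 °C, and inhibition-zone diameters were read after 48 h.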

[2] = test system: Staphylococcus aureus; assay: Antibacterial activity against Staphylococcus aureus at 100 ug after 24 hrs by agar disc-diffusion method
How it was run: (§2)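 Agar disc-diffusion on nutrient agar. Sterile 6 mm filter-paper discs moistened with the test compound in DMSO were placed on plates seeded separately with each bacterium. Amoxicillin was the reference drug. Plates were incubated at 37 °C, and the growth-inhibition zone diameter was measured after 24 h.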

[3] = test system: Bacillus subtilis; assay: Antibacterial activity against Bacillus subtilis at 100 ug after 24 hrs by agar disc-diffusion method; how it was run: as §2
[4] = test system: Escherichia coli; assay: Antibacterial activity against Escherichia coli at 100 ug after 24 hrs by agar disc-diffusion method; how it was run: as §2
[5] = test system: Aspergillus niger; assay: Antifungal activity against Aspergillus niger at 100 ug after 48 hrs by agar disc-diffusion method; how it was run: as §1

Compound	zone of inhibition at 100 µg/disc [1] [mm]	zone of inhibition at 100 µg/disc [2] [mm]	zone of inhibition at 100 µg/disc [3] [mm]	zone of inhibition at 100 µg/disc [4] [mm]	zone of inhibition at 100 µg/disc [5] [mm]
COc1ccc(C(CC(=O)c2cc3ccccc3o2)C[N+](=O)[O-])cc1 (stereo not given)	25	0	0	12	0
NC(=S)N1N=C(c2cc3ccccc3o2)CC1c1ccc(Cl)cc1 (stereo not given)	0	0	12	15	15
O=C(CC(C[N+](=O)[O-])c1ccccc1)c1cc2ccccc2o1 (stereo not given)	30	0	0	12	0
c1ccc(-c2csc(N3N=C(c4cc5ccccc5o4)CC3c3ccccc3)n2)cc1 (stereo not given)	0	17	0	25	0
Clc1ccc(C2CC(c3cc4ccccc4o3)=NN2c2nc(-c3ccccc3)cs2)cc1 (stereo not given)	25	0	0	12	15
O=C(CC(C[N+](=O)[O-])c1ccc(Cl)cc1)c1cc2ccccc2o1 (stereo not given)	20	0	0	12	15
Brc1ccc(-c2csc(N3N=C(c4cc5ccccc5o4)CC3c3ccccc3)n2)cc1 (stereo not given)	0	0	0	0	0
NC(=S)N1N=C(c2cc3ccccc3o2)CC1c1ccccc1 (stereo not given)	5	0	0	0	0
Clc1ccc(C2CC(c3cc4ccccc4o3)=NN2c2nc(-c3ccc(Br)cc3)cs2)cc1 (stereo not given)	25	0	0	0	0
CC1(C)S[C@@H]2[C@H](NC(=O)[C@H](N)c3ccc(O)cc3)C(=O)N2[C@H]1C(=O)O [AMOXICILLIN]	–	20	20	20	–
OC(Cn1cncn1)(Cn1cncn1)c1ccc(F)cc1F [FLUCONAZOLE]	20	–	–	–	20
